# ChEMBL document CHEMBL4732088, “Identification and optimization of piperlongumine analogues as potential antioxidant and anti-inflammatory agents via activation of Nrf2” (Eur J Med Chem, 2021)
# Calls of active or inactive are those of the source. The calls are words filed in the database; no cut-off is given here.
# Experiments:
# PC-12 [1] = test: Neuroprotective activity against H2O2-induced cell damage in rat PC12 cells preincubated for 24 hrs followed by H2O2 treatment by MTT assay; type: functional, cell-based; details: dose 5-20 µM
# Method in brief: (§1)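 PC12 cells pretreated 24 h with compound (5, 10, 20 μM), then H₂O₂ (200 μM) or 6-OHDA (150 μM); viability by MTT; mean ± SD, three independent experiments.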
# PC-12 [2] = test: Protection against H2O2-induced apoptosis in rat PC12 cells assessed as viable cells at 5 uM incubated for 24 hrs by annexin V FITC/propidium iodide staining based flow cytometry (reference value: 79.3 %); type: functional; details: read-out: Activity
# PC-12 [3] = test: Neuroprotective activity against H2O2-induced cell death in rat PC12 cells at 20 uM preincubated for 30 mins in presence of brusatol followed by H2O2 stimulation and measured after 24 hrs by MTT assay; type: functional, cell-based; details: time 24.5 hrs
# Method in brief: (§2)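 PC12 cells incubated 30 min with compound (20 μM) plus brusatol (10 nM) or ZnPP (10 nM), then insult for 24 h (H₂O₂ stated as 150 μM); viability by MTT.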
# PC-12 [4] = test: Prevention of 6-OHDA-induced calcium overload in rat PC12 cells assessed as reduction in intracellular free calcium by measuring mean fluorescence intensity at 5 uM pretreated with compound followed by 6-OHDA addition measured after 24 hrs by Fluo-3AM based fluorescence assay (reference value: 6708.18%); type: functional
# PC-12 [5] = test: Protection against H2O2-induced apoptosis in rat PC12 cells assessed as necrotic cells at 20 uM incubated for 24 hrs by annexin V FITC/propidium iodide staining based flow cytometry (reference value: 0.6 %); type: functional
# PC-12 [6] = test: Protection against 6-OHDA-induced mitochondrial dysfunction in rat PC12 cells assessed as change in mitochondrial membrane potential at 20 uM pretreated with compound followed by 6-OHDA addition by JC-1 staining based flow cytometry (reference value: 73.2 %); type: functional
# Method in brief: (§3)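 Mitochondrial membrane potential in PC12 cells pretreated with compound (5, 10, 20 μM), then exposed to H₂O₂ (200 μM) or 6-OHDA (150 μM). JC-1 staining, red-to-green fluorescence shift read by flow cytometry. Mean ± SD, n = 3.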
# PC-12 [7] = test: Neuroprotective activity against 6-OHDA-induced cell death in rat PC12 cells assessed as cell viability at 20 uM preincubated for 30 mins in presence of ZNPP […] and measured after 24 hrs by MTT assay; type: functional, cell-based; details: time 24.5 hrs
# PC-12 [8] = test: Neuroprotective activity against 6-OHDA-induced cell damage in rat PC12 cells preincubated for 24 hrs followed by 6-OHDA treatment by MTT assay; type: functional, cell-based; details: dose 5-20 µM; method in brief: as §1
# PC-12 [9] = test: Protection against 6-OHDA-induced apoptosis in rat PC12 cells assessed as viable cells at 20 uM incubated for 24 hrs by annexin V FITC/propidium iodide staining based flow cytometry (reference value: 72.0 %); type: functional; details: read-out: Activity
# PC-12 [10] = test: Cytoprotective activity against 6-OHDA-induced neurotoxicity in rat PC12 cells assessed as reduction in LDH release at 5 to 20 uM preincubated for 24 hrs followed by 6-OHDA treatment by LDH assay; type: functional, cell-based; details: dose 5-20 µM
# Method in brief: (§4)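 PC12 cells pretreated with compound (5, 10, 20 μM) for 24 h, then H₂O₂ or 6-OHDA; membrane damage read as LDH leakage; mean ± SD of three independent experiments.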
# PC-12 [11] = test: Protection against 6-OHDA-induced apoptosis in rat PC12 cells assessed as viable cells at 10 uM incubated for 24 hrs by annexin V FITC/propidium iodide staining based flow cytometry (reference value: 72.0 %); type: functional; details: read-out: Activity
# BV-2 = test: Antiinflammatory activity in mouse BV2 cells transfected with Nrf2 siRNA assessed as reduction in LPS-induced NO production at 20 uM pretreated with compound followed by LPS stimulation for 18 hrs
# PC-12 [12] = test: Neuroprotective activity against H2O2-induced cell death in rat PC12 cells assessed as cell viability at 20 uM preincubated for 30 mins in presence of ZNPP followed by H2O2 stimulation and measured after 24 hrs by MTT assay; type: functional, cell-based; details: time 24.5 hrs; method in brief: as §2
# PC-12 [13] = test: Protection against 6-OHDA-induced apoptosis in rat PC12 cells assessed as early apoptotic cells at 20 uM incubated for 24 hrs by annexin V FITC/propidium iodide staining based flow cytometry (reference value: 19.2 %); type: functional
# [14] = target: T1, Nuclear factor erythroid 2-related factor 2 (Rattus norvegicus) (UniProt O54968); test: Activation of Nrf2 in rat PC12 cells assessed as increase in TrxR1 protein level after 24 hrs by Western blot analysis; type: cell-based; details: PC-12, filed as activator, dose 5-20 µM
# T1 sequence (whole entry): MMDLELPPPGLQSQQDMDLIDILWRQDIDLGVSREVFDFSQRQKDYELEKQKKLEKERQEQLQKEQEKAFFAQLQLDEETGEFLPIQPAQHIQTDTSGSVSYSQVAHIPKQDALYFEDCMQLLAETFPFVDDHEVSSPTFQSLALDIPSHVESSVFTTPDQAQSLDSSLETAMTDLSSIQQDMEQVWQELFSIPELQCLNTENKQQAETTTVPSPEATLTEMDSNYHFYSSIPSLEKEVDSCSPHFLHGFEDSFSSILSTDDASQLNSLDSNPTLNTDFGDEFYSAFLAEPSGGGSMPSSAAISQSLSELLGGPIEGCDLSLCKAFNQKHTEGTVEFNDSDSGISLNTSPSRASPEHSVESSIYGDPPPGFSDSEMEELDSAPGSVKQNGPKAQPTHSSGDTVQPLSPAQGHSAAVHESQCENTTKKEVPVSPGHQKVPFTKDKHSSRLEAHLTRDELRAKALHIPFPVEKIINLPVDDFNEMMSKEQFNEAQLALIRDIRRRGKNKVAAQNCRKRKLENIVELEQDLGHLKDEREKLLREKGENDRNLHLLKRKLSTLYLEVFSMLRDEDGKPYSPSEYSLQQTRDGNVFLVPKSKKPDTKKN
# Method in brief: (§5)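 PC12 cells treated with compound for 24 h at rising concentrations; NQO1, HO-1, TrxR1, GCLM, GCLC protein detected by Western blot.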
# PC-12 [15] = test: Protection against H2O2-induced apoptosis in rat PC12 cells assessed as viable cells at 10 uM incubated for 24 hrs by annexin V FITC/propidium iodide staining based flow cytometry (reference value: 79.3 %); type: functional; details: read-out: Activity
# PC-12 [16] = test: Cytoprotective activity against H2O2-induced neurotoxicity in rat PC12 cells assessed as reduction in LDH release at 5 to 20 uM preincubated for 24 hrs followed by H2O2 treatment by LDH assay; type: functional, cell-based; details: dose 5-20 µM; method in brief: as §4
# PC-12 [17] = test: Protection against 6-OHDA-induced mitochondrial dysfunction in rat PC12 cells assessed as change in mitochondrial membrane potential loss at 20 uM pretreated with compound followed by 6-OHDA addition by JC-1 staining based flow cytometry (reference value: 26.8 %); type: functional; method in brief: as §3
# [18] = target: T1, Nuclear factor erythroid 2-related factor 2 (Rattus norvegicus); test: Activation of Nrf2 in rat PC12 cells assessed as increase in HO-1 protein level after 24 hrs by Western blot analysis; type: cell-based; details: PC-12, filed as activator, dose 5-20 µM; method in brief: as §5
# PC-12 [19] = test: Protection against H2O2-induced apoptosis in rat PC12 cells assessed as late apoptotic cells at 5 uM incubated for 24 hrs by annexin V FITC/propidium iodide staining based flow cytometry (reference value: 16.2 %); type: functional
# PC-12 [20] = test: Protection against H2O2-induced apoptosis in rat PC12 cells assessed as necrotic cells at 10 uM incubated for 24 hrs by annexin V FITC/propidium iodide staining based flow cytometry (reference value: 0.6 %); type: functional
compound,measurement,setting,value
CCN(C)C(=O)N1CCN(C(=O)/C=C/c2ccc(F)cc2)C1=O,Activity,PC-12 [1],Dose-dependent effect
same,viability at 5 µM,PC-12 [2],84.1%
same,Activity,PC-12 [3],inactive
same,Flu intensity,PC-12 [4],4910.91
same,Activity,PC-12 [5],0.3%
same,Activity,PC-12 [6],89.3%
same,Activity,PC-12 [7],inactive
same,Activity,PC-12 [8],Dose-dependent effect
same,viability at 20 µM,PC-12 [9],89%
same,Activity,PC-12 [10],Active
same,viability at 10 µM,PC-12 [11],85.4%
same,Activity,BV-2,inactive
same,Activity,PC-12 [12],inactive
same,Activity,PC-12 [13],5.2%
same,Activity,[14],Dose-dependent effect
same,viability at 10 µM,PC-12 [15],92.4%
same,Activity,PC-12 [16],Active
same,Activity,PC-12 [17],10.7%
same,Activity,[18],Dose-dependent effect
same,Activity,PC-12 [19],9.9%
same,Activity,PC-12 [20],0.2%
